Experimental data from article PMC6307981 (Journal of Pharmaceutical Sciences, 2019).

Assays:
[1] = Equilibrium solubility of the crystalline compounds; type: physicochemical; settings: 37°C, >24 h, mean ± s.d., n = 3, LLOQ 1 μg/mL
Outline: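 Excess crystalline solid (2-3 mg per 1 mL) in water held at 37°C for >24 h. Supernatant cleared by centrifugation at 30,279 × g for ≥20 min, then quantified by HPLC-UV: isocratic C18 column at 50°C, acetonitrile/water 80:20 or 70:30 depending on compound, 1 mL/min, detection at 280 nm, calibration against acetonitrile standards.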

[2] = type: in vivo, rats (male; Sprague-Dawley); settings: rat
Outline: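 Male Sprague-Dawley rats, lightly isoflurane-anaesthetised, got 250 μL dosing solution intratracheally by catheter to the tracheal bifurcation at 0.067, 0.12 or 0.28 mg/kg. Plasma, lung and, in one study, BAL sampled to 24 or 48 h and assayed by LC-MS. Four-compartment model with central lung fixed at 2 g and BAL plus lung summed. M3 used for <LLOQ data; VPC; apparent parameters scaled to 0.3 kg.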

[3] = Metabolic stability in human liver microsomes; type: in vitro ADME
Outline: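 Incubated with 0.5 mg/mL human liver microsomes at 1 μM compound in 100 mM KPO4, pH 7.4, started with 1 mM NADPH. Aliquots at 0, 5, 10, 20, 40 and 60 min quenched in cold acetonitrile. Parent remaining measured by LC-MS/MS.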

[4] = intratracheal, apparent parameter of final model, scaled to 0.3 kg
[5] = intratracheal, final model, scaled to 0.3 kg
[6] = from human liver microsomes data

In the case of CCCCCCCCCc1nc2cc(Cl)ccc2c(=O)n1N [SEN001, 3-amino-7-chloro-2-nonylquinazolin-4(3H)-one], the Solubility in water [1] is reported as “<LLOQ”, the “Time of distribution equilibrium (lung, BAL, plasma)” value ([2]; intratracheal 0.067 mg/kg) is reported as 2 h and the “CLC, clearance central” value [2, 4] is reported as 0.0745 L/h. For the same compound, the “CLLP, clearance lung to plasma” value [2, 4] was 0.0175 L/h, the “VC, volume of distribution central” value [2, 4] was 0.0855 L and the “FBAL, fraction in BAL” value ([2]; intratracheal, final model (Table 5)) was 0.980%. The “QL, intercompartmental clearance lung” value [2, 5] was 0.00596 L/h, the “VLP, volume of distribution deep lung” value [2, 5] was 0.0582 L and the “CLH (hepatic clearance)” value [3, 6] was 747.9 mL/min. The “EH (hepatic extraction ratio)” value [3, 6] was 0.50, the “CLint (intrinsic clearance)” value ([3]; human liver microsomes, 1 μM compound) was 1491.7 mL/min and the half-life at 1 μM ([3]; human, liver microsomes, pH 7.4) was 54.4 min.
